Screens (PubChem BioAssay)
This is a sample that favours compounds with a hit; in the whole collection about 4.1% have one here.
ROMK primary: modulates human ROMK potassium channel activity. P48048. Tet-inducible ROMK, thallium flux fluorescence; actives lie on both sides. B-score at 10 µM. actives 2% (n = 130,000). AID 1918;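 active = signal ratio slope over the read window, or its plate-corrected B-score, at least 3 SD from the plate mean, either direction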;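 note: B-score of the F/F0 ratio slope over 7 to 12 s after thallium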
Target sequence (P48048 whole entry, looked up): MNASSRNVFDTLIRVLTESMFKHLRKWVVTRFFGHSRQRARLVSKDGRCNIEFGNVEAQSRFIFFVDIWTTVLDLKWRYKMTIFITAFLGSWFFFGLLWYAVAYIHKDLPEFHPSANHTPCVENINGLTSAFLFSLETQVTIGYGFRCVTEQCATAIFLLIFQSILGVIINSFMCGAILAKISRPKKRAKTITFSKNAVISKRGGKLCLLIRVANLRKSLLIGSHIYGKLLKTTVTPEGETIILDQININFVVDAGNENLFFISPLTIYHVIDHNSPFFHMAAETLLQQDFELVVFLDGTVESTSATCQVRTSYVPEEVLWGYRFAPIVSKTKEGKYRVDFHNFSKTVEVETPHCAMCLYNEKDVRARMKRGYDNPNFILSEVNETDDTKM
Autophagy HCS: modulators of autophagy. MEF GFP-LC3 puncta imaging; test concentration mostly 10 µM. calls only at 10 µM (by protocol). actives 0.98% (n = 190,000). AID 463193;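 active = percentage of spot-positive cells more than 3 SD above its plate mean, without a fluorescence outlier flag or 80% toxicity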
KCC2 mod: modulators of human KCC2 chloride dependent transport; B-score of Tl+ flux slope (higher = more flux/activation; lower = inhibition) at 10 µM; actives 2.2% (n = 190,000); AID 1456; KCC2 cells, thallium flux FluoZin-2 fluorescence;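 active = thallium flux slope and its plate-corrected score both differing from the plate sample mean at a set confidence after two filtering rounds, in either direction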;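 note: slope of fluorescence scaled to starting intensity during 10 to 20 s after thallium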
Dynein cargo inh: dynein cargo transport inhibition | actives 0.47% (n = 220,000) | z-score, hits read low | AID 1381 | 3617.4 mouse cells, GR-EGFP nuclear translocation imaging; test concentration mostly 20 µM; stimulated with dexamethasone, 1 µM; stronger effect = lower value;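 active = plate z-score of nuclear minus cytoplasmic receptor signal below a set negative limit, without overly bright fluorescence or cell loss, cut at about -3.5 in these data, passing the limit was not always enough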;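 note: z-score of nuclear minus cytoplasmic ring GR-EGFP intensity difference per well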
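Buffer or medium: tet-free, stripped-serum medium; reagent: dexamethasone at 1.0 µM final, 30 min; incubation: 48 h induction, 1 h compound, 30 min dex at 37 °C; measured by: formaldehyde fixation, Hoechst nuclear stain, 10x automated fluorescence imaging; read-out: nuclear-to-cytoplasmic GR-EGFP distribution per well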
DTT redox prof: compounds producing H2O2 with reducing agent – biochemical, NIH compound library profiling, artefact control for MLSCN library redox annotation, primary screen | DTT-dependent redox cycling H2O2, phenol red/HRP absorbance; 100% = 100 µM peroxide control, 0% = buffer | activation, % at 10 µM | actives 0.03% (n = 200,000) | AID 878;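 active = activation of at least 50% relative to the plate's high and low controls in the primary single-dose screen; inactive = activation below 50%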;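 note: compound incubated with DTT at 0.8 mM final as the reducing agent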
Large screens that a line does not name were inactive.

Cc1cc(C(=O)N/N=C/c2ccccc2Br)no1	ROMK primary 3.1
CCOC(=O)C(Cc1ccccc1)c1ccnc2nc(N)nn12 (stereo unspecified)	none
CN(C)C(=O)CCSc1nnc(-c2ccncc2)o1	none (no result: ROMK primary)
CCC1(CC)NC(=O)N(CC(=O)N2N=C(c3ccc(Cl)cc3)CC2c2ccco2)C1=O (stereo unspecified)	none
CCCc1cc(=O)[nH]c(SCC(=O)c2cc(C)n(-c3c(C)n(C)n(-c4ccccc4)c3=O)c2C)n1	none
O=c1[nH]c2ccccc2c2nc(-c3cccc(S(=O)(=O)N4CCCC4)c3)nn12	none (no result: ROMK primary, Autophagy HCS, DTT redox prof)
Cc1ccc(NC(=O)C(=O)Nc2ccc(C)cn2)nc1	none
CC(=O)NS(=O)(=O)c1ccc(NC(=O)CC(C)c2ccccc2)cc1 (stereo unspecified)	none
CCCNC(=O)CN1C(=O)NC(Cc2c[nH]c3ccccc23)C1=O (stereo unspecified)	none
O=C1NC2(CCCc3ccccc32)C(=O)N1Cc1nnc(-c2ccccc2Br)o1 (stereo unspecified)	none
CCOC(=O)c1c(Nc2ccc(Cl)cc2)sc(/C=C2\C=Nc3ccccc32)c1O	Autophagy HCS active (no result: KCC2 mod)
N#Cc1nc(Cc2cccc3ccccc23)oc1NCCCn1ccnc1	KCC2 mod -3.4 (no result: ROMK primary)
Cc1cccc(C2C3=C(Nc4[nH]n(-c5ccccc5)c(=O)c42)c2ccccc2C3=O)c1 (stereo unspecified)	Autophagy HCS active
CCOC(=O)c1ccc(NC(=O)N2CCN(Cc3cccc(F)c3)CC2)cc1	KCC2 mod -3 (no result: ROMK primary)
CCCN1CC=C2C(C#N)=C(N)C(C#N)(C#N)C(c3cccc(OC)c3OC)C2C1 (stereo unspecified)	Autophagy HCS inconclusive (no result: ROMK primary)
C[C@H](NC(=O)c1nc[nH]c1C(=O)NCCCCCNC(=O)OC(C)(C)C)C(=O)OCc1ccccc1	KCC2 mod -4.4 (no result: ROMK primary)
COc1ccc(CNc2oc(Cc3cccc4ccccc34)nc2C#N)cc1	KCC2 mod -5.2
O=C(N/N=C1/C(=O)c2cccc3cccc1c23)c1ccc(Cl)cc1	KCC2 mod 4.8
CC1=CC(C)(C)n2c(O)c(N=NC(N)=S)c3cccc1c32	KCC2 mod 5.9 (no result: ROMK primary)
COC(=O)c1cc(=O)n(-c2ccc(F)cc2)c(=Nc2ccc(F)cc2)s1	Dynein cargo inh -4.2
CN(c1ccccc1)S(=O)(=O)c1ccc(NC(=O)c2cccs2)cc1	none
CCCCN(CCCC)Cc1ccc(C(=O)NNC(=O)Nc2ccccc2)o1	Autophagy HCS active
CC(C)n1cc(C(=O)c2ccccc2O)cc(C#N)c1=O	none
COc1cccc(CC2(CO)CCN(Cc3ccc4cccc(F)c4n3)CC2)c1	none (no result: KCC2 mod)
C=C1CN(CC(=O)OC)S(=O)(=O)c2ccccc21	none (no result: ROMK primary, Autophagy HCS, DTT redox prof)
CCOC(=O)C1CCCN(Cc2cn[nH]c2-c2ccc(F)cc2F)C1 (stereo unspecified)	Autophagy HCS active
CCOC(=O)c1sc(NC(=O)CSc2nc3c(cc2C#N)CCCCCC3)c(C#N)c1C	Autophagy HCS active
COC(=O)[C@@H]1C[C@]2(OC(=O)c3ccccc3)C=CC(=O)C[C@@H]2N1C(=O)OCc1ccccc1	Dynein cargo inh -6.49
COc1ccc(/C=C(\C#N)c2nc3ccc(C)cc3[nH]2)cc1Oc1ccc(C(F)(F)F)cc1[N+](=O)[O-]	Autophagy HCS active (no result: ROMK primary)
O=C(O)CCCCCNS(=O)(=O)c1ccc2c(c1)OCCO2	none
CCCCOC(=S)NC(=O)c1sc2ccccc2c1Cl	KCC2 mod 47 (no result: ROMK primary)
COc1ccc(C2CC(c3ccc4ccccc4c3)=NN2C(=O)CNC2CCCCC2)cc1 (stereo unspecified)	Autophagy HCS active
COc1cccc(NC(=O)CSc2nc3ccccc3c(=O)n2Cc2cccs2)c1	Autophagy HCS active
Cc1ccc2c(Cl)c(C(=O)Nc3cccnc3)sc2c1	none (no result: ROMK primary)
COC(=O)C1=C(Nc2ccccc2NC(=O)c2ccccc2C(=O)O)CSC1	none (no result: Autophagy HCS, DTT redox prof)
N=c1sccn1CC(=O)Nc1ccc(SC(F)F)cc1	Autophagy HCS active
Cc1cccc(C(=O)NC(=S)NNC(=O)c2cccs2)c1	KCC2 mod 34.3 (no result: ROMK primary)
COc1ccc(-c2nc3ccccc3c(C(=O)Nc3ccc(S(=O)(=O)Nc4cc(C)on4)cc3)c2C)cc1	ROMK primary 4.2
CCc1cc2ccc(C)cc2nc1SCC(=O)NNC(=O)c1ccco1	KCC2 mod 3.05
CCCC(=O)Nc1ccc(C(=O)NNC(=S)NC(=O)c2cccs2)cc1	none (no result: ROMK primary)
O=c1c2ccc(Cl)cc2nc(-c2cccc(C(F)(F)F)c2)n1O	none (no result: KCC2 mod)
CCc1ccc(-c2cc(C(F)(F)F)n3nc(C(=O)Nc4c(C)nn(Cc5ccccc5C)c4C)cc3n2)s1	Autophagy HCS active
O=C(Nc1ccc(N2CCOCC2)cc1)C1CCN(S(=O)(=O)c2ccccc2F)CC1	none (no result: ROMK primary, Autophagy HCS, DTT redox prof)
CNc1sc(C(=O)c2ccc(F)cc2)c(N)c1-c1nc2ccccc2s1	KCC2 mod 9.9 (no result: ROMK primary)
Cc1nc([N+](=O)[O-])c(C(=O)OCc2ccccc2Br)n1C	none
CC(=O)c1ccc(N2CCN(C(=O)C3CCC3)CC2)cc1	Autophagy HCS active (no result: ROMK primary)
COC(=O)c1sc(SC)c(-c2ccon2)c1C	none (no result: ROMK primary, Autophagy HCS, DTT redox prof)
Cc1[nH]c(=O)[nH]c(=O)c1NS(=O)(=O)c1ccccc1	none (no result: ROMK primary)
CCc1ccc(C(=O)NC(=S)Nc2ccc3c(c2)OCCO3)cc1	none (no result: ROMK primary)
CCOC(=O)N1CCC(N2C(=O)c3ccccc3C2Nc2ccc(S(=O)(=O)N3CCCCC3)cc2)CC1 (stereo unspecified)	none
O=C(Nc1nc(-c2cc(F)ccc2F)cs1)c1ccccn1	ROMK primary 1.29, KCC2 mod 7.35
CCOC(=O)C1CCN(c2nc3ccccc3nc2C(C#N)C(=O)OC(C)C)CC1 (stereo unspecified)	Autophagy HCS active
CC(C)=CCN1CCNC(=O)C1CC(=O)NCc1nc(C)c(C)s1 (stereo unspecified)	none
Cc1ccc2nc(/C(C#N)=C/c3ccc(-c4cccc([N+](=O)[O-])c4)o3)[nH]c2c1	Autophagy HCS active
Fc1ccc(Nc2nc(N/N=C/c3ccco3)nc(N3CCCCC3)n2)cc1	none
O=C(NC1CCCC1)c1cnn2c(C(F)(F)F)cc(-c3ccc4c(c3)OCO4)nc12	Autophagy HCS active (no result: ROMK primary)
O=C(Nc1cccnc1)c1cc(-c2ccccc2)on1	ROMK primary 3.5
CN(C)/C=C/C(=O)c1cccc([N+](=O)[O-])c1	Autophagy HCS active (no result: KCC2 mod)
N#CC1(C#N)COC23CCCCC2C1(C#N)C(=N)O3 (stereo unspecified)	none (no result: ROMK primary)
Cc1cc(C)cc(N=c2c([N+](=O)[O-])nn(-c3cccc(Cl)c3)n2O)c1	Autophagy HCS active (no result: KCC2 mod)
Cc1nn(-c2ccccc2)c(N)c1N=Nc1ccccc1	none (no result: ROMK primary)
O=S(=O)(c1ccc(Cl)c(C(F)(F)F)c1)N1CCN(c2ccccn2)CC1	none
CCOc1cccc(C(=O)NC(=S)Nc2ccccc2)c1	KCC2 mod 19
COc1ccc(-n2c(=S)[nH]c3ccccc32)cc1	KCC2 mod 23
Cc1noc(C)c1CSc1nc2ccccc2n1C	Autophagy HCS active (no result: ROMK primary)
CC(C)n1cc(NC(=O)c2cc(-c3ccccc3)on2)cn1	ROMK primary 5.83, KCC2 mod 33.1
